Calls of active or inactive are those of the source. The rule behind the calls is not given here.
Assays:
Trypanosoma cruzi [1] = experiment: Antiparasitic activity against epimastigotes of Trypanosoma cruzi Dm28c assessed as reduction of parasite count after 5 days; assay type: functional; conditions: 120 h
Trypanosoma cruzi [2] = experiment: Antiparasitic activity against trypomastigotes of Trypanosoma cruzi Y assessed as reduction of parasite count after 24 hrs; assay type: functional
[3] = Cytotoxicity against BALB/c mouse splenocytes assessed as maximum non-toxic concentration by measuring [3H]-thymidine incorporation after 24 hrs by liquid scintillation counting; assay type: cell-based, Splenocyte
Summary of the method: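 BALB/c splenocytes, 5 x 10^6 cells/well, given compounds at 1.23, 3.7, 33.33 and 100 µg/mL, 1% DMSO final, triplicate; 24 h at 37 °C, 5% CO2. Then 1.0 µCi [3H]-thymidine added; cells harvested and counted by liquid scintillation. Highest non-cytotoxic concentration taken from % incorporation.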

Trypanosoma cruzi [4] = experiment: Antitrypanosomal activity against amastigote and trypomastigote forms of Trypanosoma cruzi Tulahuen expressing beta-galactosidase gene infected in mouse L-929 cells assessed as inhibition of parasite growth after 7 days by colorimetric betagalactosidase assay; assay type: functional, organism-based; conditions: L929, 168 h
[5] = Cytotoxicity against mouse L929 cells assessed as cell viability after 96 hrs by alamarBlue assay; assay type: cell-based
Summary of the method: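 Uninfected L-929 cells at the same cell number and timing as the beta-galactosidase assay; increasing concentrations starting at the T. cruzi IC50, quadruplicate. After 96 h, alamarBlue added; absorbance at 570 and 600 nm read 6 h later. Viability as % reduction versus untreated; CC50 by linear interpolation.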

[6] = Selectivity index, ratio of CC50 for mouse L929 cells to IC50 for amastigote and trypomastigote forms of Trypanosoma cruzi Tulahuen; assay type: functional
Summary of the method: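 SI = CC50 in uninfected L-929 fibroblasts (alamarBlue, 96 h) divided by IC50 against intracellular amastigote/trypomastigote forms (beta-galactosidase assay, 7 days).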

[7] = target: Cruzipain (Trypanosoma cruzi) (UniProt P25779); experiment: Inhibition of Trypanosoma cruzi catalytic activity of cruzain using Z-FR-AMC as substrate at 50 uM after 10 mins by fluorescence assay
Trypanosoma cruzi [8] = experiment: Antitrypanosomal activity against amastigote and trypomastigote forms of Trypanosoma cruzi Tulahuen expressing beta-galactosidase gene infected in mouse L-929 cells assessed as inhibition of parasite growth at 100 uM after 7 days by colorimetric betagalactosidase assay; assay type: functional; conditions: L929, 168 h
Trypanosoma cruzi [9] = experiment: Antiparasitic activity against trypomastigotes of Trypanosoma cruzi Y assessed as induction of parasite death at 5 uM after 24 hrs using propidium iodide staining after 24 hrs by flow cytometry analysis; assay type: functional
Summary of the method: (§1)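 Y strain trypomastigotes (4x10^5) in RPMI-1640 with 10% FBS, exposed to test agent for 24 h at 37 °C, 5% CO2; then stained with propidium iodide and analysed by flow cytometry, at least 10,000 events. Read-out is % PI-positive cells versus untreated parasites; Triton X-100 as positive control. Two independent experiments, each concentration in duplicate.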

Trypanosoma cruzi [10] = experiment: Antiparasitic activity against trypomastigotes of Trypanosoma cruzi Y assessed as induction of parasite death at 0.5 uM after 24 hrs using propidium iodide staining after 24 hrs by flow cytometry analysis; assay type: functional; summary of the method: as §1
Trypanosoma cruzi [11] = experiment: Antiparasitic activity against trypomastigotes of Trypanosoma cruzi Y assessed as induction of parasite death after 24 hrs using propidium iodide staining after 24 hrs by flow cytometry analysis; assay type: functional, organism-based
Summary of the method: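 Y strain trypomastigotes (4x10^5) in RPMI-1640 + 10% FBS exposed to 0.5 or 5.0 µM of each thiosemicarbazone, benznidazole 25 µM, or Triton X-100, for 24 h at 37 °C, 5% CO2. Then PI-stained and read by flow cytometry, at least 10,000 events. Two independent experiments, duplicates.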

Cruzipain = Cruzipain (Trypanosoma cruzi, UniProt P25779); experiment: Inhibition of Trypanosoma cruzi catalytic activity of cruzain using Z-FR-AMC as substrate after 10 mins by fluorescence assay
[12] = target: Cruzipain (Trypanosoma cruzi) (UniProt P25779); experiment: Inhibition of Trypanosoma cruzi catalytic activity of cruzain using Z-FR-AMC as substrate at 100 uM after 10 mins by fluorescence assay
Trypanosoma cruzi [13] = experiment: Antiparasitic activity against trypomastigotes of Trypanosoma cruzi Y assessed as induction of parasite death at 25 uM after 24 hrs using propidium iodide staining after 24 hrs by flow cytometry analysis; assay type: functional; summary of the method: as §1

Sequence of Cruzipain (Trypanosoma cruzi) (P25779 123-467 limits assumed): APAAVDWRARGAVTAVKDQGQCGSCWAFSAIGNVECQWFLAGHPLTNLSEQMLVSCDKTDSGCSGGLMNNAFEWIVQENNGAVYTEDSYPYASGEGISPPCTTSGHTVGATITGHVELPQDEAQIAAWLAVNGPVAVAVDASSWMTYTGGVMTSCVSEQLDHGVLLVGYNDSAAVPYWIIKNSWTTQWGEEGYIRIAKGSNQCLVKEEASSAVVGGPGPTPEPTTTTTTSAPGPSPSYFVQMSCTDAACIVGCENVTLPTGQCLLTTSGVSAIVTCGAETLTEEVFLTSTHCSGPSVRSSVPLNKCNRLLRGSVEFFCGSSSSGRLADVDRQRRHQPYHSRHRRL
Sequence of Cruzipain (P25779 whole entry): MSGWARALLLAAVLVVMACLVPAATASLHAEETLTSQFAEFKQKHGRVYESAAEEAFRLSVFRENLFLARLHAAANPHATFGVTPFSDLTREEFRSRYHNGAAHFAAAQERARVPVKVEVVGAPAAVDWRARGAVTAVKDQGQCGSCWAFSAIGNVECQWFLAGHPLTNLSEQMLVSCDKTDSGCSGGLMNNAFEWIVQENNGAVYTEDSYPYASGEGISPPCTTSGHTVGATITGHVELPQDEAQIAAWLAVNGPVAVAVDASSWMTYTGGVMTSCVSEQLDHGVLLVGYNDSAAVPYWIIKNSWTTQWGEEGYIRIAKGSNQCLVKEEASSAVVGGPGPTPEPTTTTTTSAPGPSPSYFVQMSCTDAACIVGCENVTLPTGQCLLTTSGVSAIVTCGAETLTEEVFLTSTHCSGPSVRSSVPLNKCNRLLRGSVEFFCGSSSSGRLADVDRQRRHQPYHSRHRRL

Row | inhibition [12] | SMILES | IC50 (Trypanosoma cruzi [1]) | CC50 (Trypanosoma cruzi [2]) | MNTC at 24 h [3] | IC50 (Trypanosoma cruzi [4]) | CC50 at 96 h [5] | Ratio CC50/IC50 [6] | inhibition [7] | inhibition at 100 µM (Trypanosoma cruzi [8]) | Activity (Trypanosoma cruzi [9]) | Activity (Trypanosoma cruzi [10]) | inhibition (Trypanosoma cruzi [11]) | IC50 (Cruzipain) | Activity (Trypanosoma cruzi [13])
1 |  | CC(C)c1ccc(OC/C(=N\NC(N)=S)c2ccc(Br)cc2)cc1 | 3.8 µM | 2.9 µM | > 246000 nM | 12.3 µM | 24.6 µM | 2 | 49.7% | > 70% | 42.2% | 2.3% | Dose-dependent effect |  | 
2 |  | NC(=S)N/N=C(\COc1ccc(F)cc1)c1ccc(Br)cc1 | 1.8 µM | 3.1 µM | 2600 nM | 15.7 µM | 52.3 µM | 3.3 | 84% | > 70% |  |  |  | 0.4 µM | 
3 |  | NC(=S)N/N=C(\COc1ccc(Cl)c(Cl)c1)c1ccc(Br)cc1 | 1.8 µM | 3 µM | < 2300 nM | 8.3 µM | 23.1 µM | 2.8 | 99.1% | > 70% | 44.9% | 2.3% |  | 0.008 µM | 
4 | inactive | CC(=O)Nc1ccc(OC(C)/C(C)=N/NC(N)=S)cc1 (configuration not stated) |  |  |  |  |  |  |  |  |  |  |  |  | 
5 |  | O=C(Cn1ccnc1[N+](=O)[O-])NCc1ccccc1 [BENZNIDAZOLE] |  | 6.2 µM |  |  |  | 625 |  |  | 4.2% |  |  |  | 56.4%
6 | inactive | C/C(=N\NC(N)=S)C(C)Oc1ccccc1-c1ccccc1 (configuration not stated) |  |  |  |  |  |  |  |  |  |  |  |  | 
7 |  | NC(=S)N/N=C(/COc1ccc(Br)cc1)c1ccc(-c2ccccc2)cc1 | 3.9 µM | 2.1 µM | 2300 nM | 3.3 µM | 22.7 µM | 6.9 | 88.9% | > 70% |  |  |  | 0.6 µM | 
8 |  | NC(=S)N/N=C(\COc1ccc(F)c(Cl)c1)c1ccc(Br)cc1 | 3.4 µM | 1.7 µM | 2400 nM | 9 µM | 48 µM | 5.3 | 93.7% | > 70% | 34% | 2.7% |  | 0.07 µM | 

— ChEMBL document CHEMBL3612009, “Synthesis and structure-activity relationship study of a new series of antiparasitic aryloxyl thiosemicarbazones inhibiting Trypanosoma cruzi cruzain” (Eur J Med Chem, 2015)
